High-throughput results from PubChem.
Hits are enriched below; roughly 3% of the tested compounds scored in any of these assays.
PKD1 inh: blocks activity of human protein kinase D1; hit rate 0.056% among 200,000; Q15139; AID 797; PKD1 kinase fluorescence polarization assay; inhibition, % (concentration not given with the values); in the data active means inhibition above about 50%
Target sequence (Q15139 whole entry, looked up): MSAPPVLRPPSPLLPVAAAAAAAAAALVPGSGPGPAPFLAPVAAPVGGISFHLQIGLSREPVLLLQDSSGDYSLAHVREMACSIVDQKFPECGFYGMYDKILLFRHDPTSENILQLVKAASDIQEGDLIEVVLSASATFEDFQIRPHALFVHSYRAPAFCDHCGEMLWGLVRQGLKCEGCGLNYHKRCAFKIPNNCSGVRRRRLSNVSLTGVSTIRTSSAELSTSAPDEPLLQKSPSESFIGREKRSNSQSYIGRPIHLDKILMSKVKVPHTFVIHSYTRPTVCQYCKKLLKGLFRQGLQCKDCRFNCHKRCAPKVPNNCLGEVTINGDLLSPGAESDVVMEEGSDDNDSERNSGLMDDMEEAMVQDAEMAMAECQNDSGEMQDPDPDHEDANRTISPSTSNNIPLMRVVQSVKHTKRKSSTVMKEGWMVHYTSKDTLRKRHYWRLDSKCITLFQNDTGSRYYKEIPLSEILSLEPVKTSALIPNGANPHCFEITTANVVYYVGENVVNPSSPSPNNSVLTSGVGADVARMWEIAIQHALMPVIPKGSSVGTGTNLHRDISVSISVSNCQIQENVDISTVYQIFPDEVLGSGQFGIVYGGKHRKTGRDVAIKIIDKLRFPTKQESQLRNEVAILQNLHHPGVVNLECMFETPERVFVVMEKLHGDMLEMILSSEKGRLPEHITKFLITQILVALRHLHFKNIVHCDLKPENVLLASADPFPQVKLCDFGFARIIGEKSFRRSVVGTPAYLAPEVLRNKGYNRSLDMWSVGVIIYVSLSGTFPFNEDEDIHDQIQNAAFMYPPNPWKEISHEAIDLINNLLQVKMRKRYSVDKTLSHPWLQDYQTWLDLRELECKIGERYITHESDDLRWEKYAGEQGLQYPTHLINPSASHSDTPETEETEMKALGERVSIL
KCC2 mod: modulates chloride dependent transport by human KCC2. KCC2 cells, thallium flux FluoZin-2 fluorescence. B-score of Tl+ flux slope (higher = more flux/activation; lower = inhibition) at 10 µM. hit rate 2.2% among 190,000. AID 1456;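 active means thallium flux slope and its plate-corrected score both differing from the plate sample mean at a set confidence after two filtering rounds, in either direction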;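 further: slope of fluorescence scaled to starting intensity during 10 to 20 s after thallium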
ROMK primary: modulates human ROMK potassium channel activity; P48048; Tet-inducible ROMK, thallium flux fluorescence; actives lie on both sides; B-score at 10 µM; hit rate 2% among 130,000; AID 1918;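 active means signal ratio slope over the read window, or its plate-corrected B-score, at least 3 SD from the plate mean, either direction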;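 further: B-score of the F/F0 ratio slope over 7 to 12 s after thallium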
Rad51 HR inh: Rad51 (human) homologous recombination inhibition | hRad51 DNA strand exchange, fluorescence dequenching | Q06609 | inhibition, % at 10 µM | hit rate 0.085% among 200,000;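 active means inhibition above 40% at the single screening dose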
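Material: human Rad51–ssDNA filaments; Probe or stimulus: labelled 47-mer dsDNA for strand exchange; Doses: single 10 µM dose; Incubation: 37 °C 15-min filament assembly, 30-min compound preincubation, 15-min exchange; Technique: FRET fluorescence dequenching, excitation 485 nm, emission 520 nm; Measure: Fluorescence-based percent inhibition, control- and blank-normalised; Benchmarks: plate control and blank wells.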
Of the large screens only hits and unclear results are named; the others gave an inactive call.

COc1ccc(CC(=O)N2CCC(Nc3nc4ccccc4n3Cc3ccc(F)cc3)CC2)cc1	ROMK primary -4
Cc1cccc(C)c1Nc1nnc(SCC(=O)c2ccc(Br)s2)s1	none (no result: ROMK primary)
COc1ccc(NC(=O)CSc2nnc3n2CCCCC3)cc1	none (no result: Rad51 HR inh)
COc1cc(OC)c(C(=O)OCC(=O)NCCc2ccccc2)cc1OC	none
CC(C)(C)C(=O)NC(=C(Cl)Cl)P(=O)(O)O	KCC2 mod -3.8 (no result: ROMK primary)
C=CCn1c(=S)[nH]c2scc(-c3cccs3)c2c1=O	KCC2 mod 89, ROMK primary 3.5
C/C(O)=c1/cnc2nc3ccccc3n2c1=O	none
CCOc1ccc(-c2nnc3sc(-c4ccccc4OC)nn23)cc1	ROMK primary 3.32 (no result: Rad51 HR inh)
CC(C)C(=O)Nc1ncc(C(F)(F)F)cc1Cl	none (no result: ROMK primary)
O=C(NCC1CCCN(Cc2ccc3nonc3c2)C1)c1cccc(C(F)(F)F)c1 (stereo not drawn)	none (no result: ROMK primary)
C/C(O)=C(/C#N)c1nc2ccccc2[nH]1	none (no result: ROMK primary, Rad51 HR inh)
COc1ccc(N2C(=O)C(OC(C)=O)C2c2ccc(C)cc2)cc1 (stereo not drawn)	none (no result: Rad51 HR inh)
C=CCn1c(=NC(=O)c2ccccc2[N+](=O)[O-])sc2cc(S(C)(=O)=O)ccc21	none (no result: ROMK primary)
COc1ccc(-c2nc3n(n2)C(c2cccnc2)C(C(N)=O)=C(C)N3)cc1 (stereo not drawn)	none
CC(C)CSC1=NSC2=NC(=O)/C(=C\c3ccccc3)C(=N)N12	KCC2 mod 139, ROMK primary 1.8
CSc1nc(-c2ccccc2)nc(SC)c1C(C)=O	none (no result: ROMK primary)
COC(=O)c1ccc(NC(=S)NC(=O)c2c(Cl)cnn2C)cc1	KCC2 mod 36.3 (no result: ROMK primary)
CC1CCN(c2ccccc2NC(=S)NC(=O)c2cccs2)CC1	KCC2 mod 9.5 (no result: ROMK primary)
O=C(NC(=S)Nc1ccc(N2CCCCC2)c(Cl)c1)c1cccs1	KCC2 mod 32 (no result: ROMK primary)
O=C(COC(=O)CNC(=O)c1ccccc1F)Nc1cccnc1Cl	none
Cc1ccccc1NC(=S)NNC(=O)c1csc2c1CCC(C)C2 (stereo not drawn)	KCC2 mod 94.3
O=C(COc1ccccc1)NC(=S)Nc1cccc([N+](=O)[O-])c1	KCC2 mod 43
O=C1OCc2cccc([N+](=O)[O-])c21	none
Cn1c(=O)c([N+](=O)[O-])c(NCCc2ccccc2)c2ccccc21	none (no result: ROMK primary)
Cc1cc(C)cc(N2C(=O)CC(Sc3nnnn3-c3ccccc3)C2=O)c1 (stereo not drawn)	Rad51 HR inh 109 (no result: ROMK primary)
C=CCn1c(=S)[nH]c2ccccc2c1=O	none (no result: KCC2 mod)
COC(=O)c1ccc(NC(=S)NC(=O)c2cc(-c3ccccc3)nc3ccccc23)cc1	KCC2 mod 6 (no result: Rad51 HR inh)
COc1ccc(C(=O)CC(=O)C(=O)NCCc2cccc(C)c2)cc1	KCC2 mod 8.33
Cc1nn(C)c(Cl)c1C(=O)NCC(=O)NCc1ccccc1	Rad51 HR inh 42
CCCCNC(=S)N/N=C1\C(=O)c2cccc3cccc1c23	KCC2 mod 5
COC(=O)C1=C(C)NC(C)=C(C(=O)OC)C1c1ccccc1[N+](=O)[O-]	KCC2 mod 17.1, ROMK primary -2.53
CCOP(=O)(OCC)c1nc(-c2ccccc2)oc1NCc1ccccc1	none (no result: Rad51 HR inh)
COc1ccc(S(=O)(=O)N2CCCCCC2)cc1C(=O)OCc1c(C)noc1C	ROMK primary -6.69
OC(COc1ccc2c(c1)CCC2)Cn1cnc2ccccc21 (stereo not drawn)	Rad51 HR inh 128
O=C(Cc1csc(-c2ccccc2)n1)NCc1ccccc1F	none
CC(C)OC(=O)Nc1ccc2c(c1)N(C(=O)CCN1CCOCC1)c1ccccc1CC2	none (no result: KCC2 mod)
Cc1cccc(C)c1NC(=O)c1c(-c2ccccc2)noc1C	none (no result: KCC2 mod)
O=S(=O)(N/N=C1/CCCc2ccccc21)c1ccc(Br)cc1	ROMK primary -3.7
C/C(=N\NC(=O)c1cc(-c2cccc([N+](=O)[O-])c2)n[nH]1)c1ccccc1O	none (no result: ROMK primary)
O=C(NC(=S)Nn1cnc2c(cnn2-c2ccccc2)c1=O)c1ccc(Oc2ccccc2)cc1	KCC2 mod 18
O=C1N/C(=C/c2ccc(N3CCCC3)cc2)C(=O)N1c1ccccc1	none
CSc1nc(-c2ccccc2)[nH]c(=S)c1C(C)=O	KCC2 mod 21, ROMK primary 4.7
CC1=CC(=C2C(=O)c3ccccc3C2=O)C=C(C)O1	none (no result: ROMK primary, Rad51 HR inh)
COc1ccc(OC)c2sc(NC(=O)c3ccc(Br)s3)nc12	KCC2 mod 6.15 (no result: ROMK primary)
S=C(NCCc1ccccc1)N1CCc2ccccc2C1	none
CCCc1[nH]nc2c1C(c1ccc(OC)c(CSC3=NCCS3)c1)C(C#N)=C(N)O2 (stereo not drawn)	ROMK primary -3.1
Cc1cccc(OCCn2c(=S)[nH]c3ccccc32)c1	KCC2 mod 8.9
Oc1[nH]c2ccccc2c1N=Nc1ccccc1F	none
O=C(COc1ccccc1Cl)NC(=S)N1CCc2ccccc21	KCC2 mod 37
CN(C)C(CNC(=S)Nc1ccc(F)cc1)c1cccnc1 (stereo not drawn)	none (no result: Rad51 HR inh)
CCOC(=O)Cc1cc(-c2ccc(F)cc2)nc2ccc3ccccc3c12	none (no result: ROMK primary, Rad51 HR inh)
Nc1nc(NCc2ccco2)nc(N2CCCC2)c1[N+](=O)[O-]	none (no result: PKD1 inh, ROMK primary)
S=C(Nc1cccc(Cl)c1)Nc1ccccc1Oc1ccccc1	KCC2 mod 5.43 (no result: ROMK primary)
C=CCn1c(CNC(=O)c2ccccc2F)nnc1SCC(=O)NC(C)c1ccccc1 (stereo not drawn)	none (no result: Rad51 HR inh)
COC(=O)N/N=C/c1cc(Br)ccc1O	none (no result: Rad51 HR inh)
CCCCOc1ccc(/C=C/C2=CC(C)(C)NC(=S)N2)cc1OCC	none
C=CCc1cc(/C=C2/NC(=O)N(CC(=O)OC)C2=O)cc(OC)c1O	none
COc1cc(/C=C2\C(=O)ON=C2c2ccccc2)cc(Cl)c1O	KCC2 mod -5.3, ROMK primary -15.4
COc1ccc(C(=O)NC(=S)NCCc2ccccc2)cc1	none
Cc1ccc(C(c2nnnn2Cc2cccs2)N2CCN(Cc3ccc4c(c3)OCO4)CC2)cc1 (stereo not drawn)	ROMK primary -2.05
O=C(C1CCCN(S(=O)(=O)c2cccc3nsnc23)C1)N1CC=C(c2ccccc2)CC1 (stereo not drawn)	ROMK primary -4.3
c1ccc(OCCSc2nnnn2-c2ccccc2)cc1	KCC2 mod -3.8 (no result: ROMK primary)
O=C(CN1C(=O)c2ccccc2S1(=O)=O)Nc1ccc(S(=O)(=O)N2CCCCC2)cc1	Rad51 HR inh 72.8 (no result: ROMK primary)
COc1ccc(/C=N/n2c(-c3cccs3)n[nH]c2=S)cc1	KCC2 mod 30.7 (no result: ROMK primary)
O=C(NC(=S)NNC(=O)c1cccs1)c1ccc(Br)o1	KCC2 mod 15
Cn1c(=S)[nH]c2scc(-c3cccs3)c2c1=O	KCC2 mod 59, ROMK primary 4
O=C(CSc1nnc(SCC(=O)c2ccco2)s1)c1ccco1	none
O=c1c2c3n(c(=S)nc2[nH]n1-c1ccccc1)CCCCC3	none
COc1ccc(/C=C2\N=C(C)OC2=O)cc1[N+](=O)[O-]	none (no result: PKD1 inh, ROMK primary)
COc1ccc(C(=O)N/N=C/C2CC=CCC2)cc1OC (stereo not drawn)	none (no result: ROMK primary)
O=S(=O)(c1ccc(Br)cc1)c1nc(-c2ccco2)oc1NCC1CCCO1 (stereo not drawn)	none
CCC(=O)OCCCCCCOc1ccc(C(=O)O)cc1	none (no result: ROMK primary)
CCCC(C)NC(=O)c1sc2nc3n(c(=O)c2c1C)CCC3 (stereo not drawn)	none
S=C(Nc1ccccc1Oc1ccccc1)Nc1cccc(Cl)c1Cl	KCC2 mod 31.2 (no result: ROMK primary)
